Assay results from ChEMBL document CHEMBL1240531, “Effects of conformational restriction of 2-amino-3-benzoylthiophenes on A(1) adenosine receptor modulation” (J Med Chem, 2010).

These compounds were tested against T1, Adenosine receptor A1 (Homo sapiens) (UniProt P30542) (assay: Allosteric enhancement of human adenosine A1 receptor expressed in CHO FlpIn cells assessed as potentiation of N(6)-(R-phenylisopropyl)adenosine-induced ERK1/2 phosphorylation at 3 uM relative to N(6)-(R-phenylisopropyl)adenosine). Details: not given.
T1 sequence (whole entry): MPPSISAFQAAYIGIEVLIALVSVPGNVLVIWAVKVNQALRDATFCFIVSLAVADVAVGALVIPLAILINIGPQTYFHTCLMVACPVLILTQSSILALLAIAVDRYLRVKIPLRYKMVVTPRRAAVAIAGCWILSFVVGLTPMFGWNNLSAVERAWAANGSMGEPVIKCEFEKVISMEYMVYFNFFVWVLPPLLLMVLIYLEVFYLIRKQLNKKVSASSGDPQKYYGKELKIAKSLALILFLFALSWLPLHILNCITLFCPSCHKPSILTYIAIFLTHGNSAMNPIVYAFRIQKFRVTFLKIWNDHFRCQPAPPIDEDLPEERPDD
Format: cell-based

| Compound | Activity [%] |
| --- | --- |
| Nc1sc(-c2ccc(C(=O)O)cc2)cc1C(=O)c1ccccc1 | 51 |
| COc1ccc(-c2sc(N)c3c2-c2ccccc2C3=O)cc1 | 37 |
| Nc1sc(-c2ccccc2)cc1C(=O)c1ccc(Cl)cc1 | 46 |
| COc1ccc(-c2cc(C(=O)c3ccccc3)c(N)s2)cc1 | 31 |
| Nc1scc2c1C(=O)c1c(Cl)cccc1-2 | 45 |
| Nc1sc(-c2ccccc2)c2c1C(=O)c1ccccc1-2 | 19 |
| Nc1sc(-c2cncnc2)c2c1C(=O)c1ccccc1-2 | 19 |
| CN(C)c1ccc(-c2cc(C(=O)c3ccccc3)c(N)s2)cc1 | 50 |
| Nc1sccc1C(=O)c1ccc(Cl)cc1 | 50 |
| Nc1sc(-c2ccc(C(=O)O)cc2)c2c1C(=O)c1ccccc1-2 | 19 |
| Nc1sc(-c2ccncc2)cc1C(=O)c1ccccc1 | 23 |
| Nc1sc2c(c1C(=O)c1ccccc1)-c1cc(C(F)(F)F)ccc1C2 | 52 |
| Nc1sc(-c2ccccc2)cc1C(=O)c1ccccc1 | 12 |
| Nc1sc(-c2cncnc2)cc1C(=O)c1ccccc1 | 18 |
| Nc1sc2c(c1C(=O)c1ccccc1)-c1cccc(C(F)(F)F)c1C2 | 56 |
| Nc1scc2c1C(=O)c1ccccc1-2 | 45 |
| Nc1sc(-c2ccncc2)cc1C(=O)c1ccc(Cl)cc1 | 44 |
| Nc1sc(-c2ccc(C(=O)O)cc2)cc1C(=O)c1ccc(Cl)cc1 | 27 |
| Nc1sc2c(c1C(=O)c1ccc(Cl)cc1)-c1cc(C(F)(F)F)ccc1C2 | 62 |
| CN(C)c1ccc(-c2sc(N)c3c2-c2ccccc2C3=O)cc1 | 48 |
| COc1ccc(-c2cc(C(=O)c3ccc(Cl)cc3)c(N)s2)cc1 | 51 |
| Nc1scc2c1C(=O)c1ccc(Cl)cc1-2 | 56 |
| Nc1sc2c(c1C(=O)c1ccc(Cl)cc1)-c1ccccc1C2 | 81 |
| Nc1sc(-c2cncnc2)cc1C(=O)c1ccc(Cl)cc1 | 7 |
| Nc1sccc1C(=O)c1ccccc1 | 48 |
| CN(C)c1ccc(-c2cc(C(=O)c3ccc(Cl)cc3)c(N)s2)cc1 | 56 |
| Nc1sc(-c2ccncc2)c2c1C(=O)c1ccccc1-2 | 28 |
| Nc1sc2c(c1C(=O)c1ccccc1)-c1ccccc1C2 | 23 |
| Nc1sc2c(c1C(=O)c1ccc(Cl)cc1)-c1cccc(C(F)(F)F)c1C2 | 65 |

What follows are compounds tested against T1, Adenosine receptor A1 (Homo sapiens) (assay: Allosteric enhancement of human adenosine A1 receptor expressed in CHO FlpIn cells assessed as increase of ERK1/2 phosphorylation at 3 to 10 uM relative to N(6)-(R-phenylisopropyl)adenosine). Details: not given.
Format: cell-based

| Compound | Activity [%] |
| --- | --- |
| Nc1sc(-c2ccc(C(=O)O)cc2)cc1C(=O)c1ccccc1 | 5 |
| COc1ccc(-c2sc(N)c3c2-c2ccccc2C3=O)cc1 | 5 |
| Nc1sc(-c2ccccc2)cc1C(=O)c1ccc(Cl)cc1 | 5 |
| COc1ccc(-c2cc(C(=O)c3ccccc3)c(N)s2)cc1 | 5 |
| Nc1scc2c1C(=O)c1c(Cl)cccc1-2 | 5 |
| Nc1sc(-c2ccccc2)c2c1C(=O)c1ccccc1-2 | 5 |
| Nc1sc(-c2cncnc2)c2c1C(=O)c1ccccc1-2 | 5 |
| CN(C)c1ccc(-c2cc(C(=O)c3ccccc3)c(N)s2)cc1 | 5 |
| Nc1sccc1C(=O)c1ccc(Cl)cc1 | 5 |
| Nc1sc(-c2ccc(C(=O)O)cc2)c2c1C(=O)c1ccccc1-2 | 5 |
| Nc1sc(-c2ccncc2)cc1C(=O)c1ccccc1 | 5 |
| Nc1sc2c(c1C(=O)c1ccccc1)-c1cc(C(F)(F)F)ccc1C2 | 5 |
| Nc1sc(-c2ccccc2)cc1C(=O)c1ccccc1 | 5 |
| Nc1sc(-c2cncnc2)cc1C(=O)c1ccccc1 | 5 |
| Nc1sc2c(c1C(=O)c1ccccc1)-c1cccc(C(F)(F)F)c1C2 | 5 |
| Nc1scc2c1C(=O)c1ccccc1-2 | 5 |
| Nc1sc(-c2ccncc2)cc1C(=O)c1ccc(Cl)cc1 | 5 |
| Nc1sc(-c2ccc(C(=O)O)cc2)cc1C(=O)c1ccc(Cl)cc1 | 5 |
| Nc1sc2c(c1C(=O)c1ccc(Cl)cc1)-c1cc(C(F)(F)F)ccc1C2 | 5 |
| CN(C)c1ccc(-c2sc(N)c3c2-c2ccccc2C3=O)cc1 | 5 |
| COc1ccc(-c2cc(C(=O)c3ccc(Cl)cc3)c(N)s2)cc1 | 5 |
| Nc1scc2c1C(=O)c1ccc(Cl)cc1-2 | 20 |
| Nc1sc2c(c1C(=O)c1ccc(Cl)cc1)-c1ccccc1C2 | 20 |
| Nc1sc(-c2cncnc2)cc1C(=O)c1ccc(Cl)cc1 | 5 |
| Nc1sccc1C(=O)c1ccccc1 | 5 |
| CN(C)c1ccc(-c2cc(C(=O)c3ccc(Cl)cc3)c(N)s2)cc1 | 5 |
| Nc1sc(-c2ccncc2)c2c1C(=O)c1ccccc1-2 | 5 |
| Nc1sc2c(c1C(=O)c1ccccc1)-c1ccccc1C2 | 5 |
| Nc1sc2c(c1C(=O)c1ccc(Cl)cc1)-c1cccc(C(F)(F)F)c1C2 | 5 |

Each compound was assayed against T1, Adenosine receptor A1 (Homo sapiens) (assay: Allosteric enhancement of human adenosine A1 receptor expressed in CHO FlpIn cells assessed as potentiation of N(6)-(R-phenylisopropyl)adenosine-induced ERK1/2 phosphorylation at 10 uM relative to N(6)-(R-phenylisopropyl)adenosine). Details: not given.
Format: cell-based

| Compound | Activity [%] |
| --- | --- |
| Nc1sc(-c2ccc(C(=O)O)cc2)cc1C(=O)c1ccccc1 | 27 |
| COc1ccc(-c2sc(N)c3c2-c2ccccc2C3=O)cc1 | 18 |
| Nc1sc(-c2ccccc2)cc1C(=O)c1ccc(Cl)cc1 | 16 |
| COc1ccc(-c2cc(C(=O)c3ccccc3)c(N)s2)cc1 | 14 |
| Nc1scc2c1C(=O)c1c(Cl)cccc1-2 | 38 |
| Nc1sc(-c2ccccc2)c2c1C(=O)c1ccccc1-2 | 3 |
| Nc1sc(-c2cncnc2)c2c1C(=O)c1ccccc1-2 | 7 |
| CN(C)c1ccc(-c2cc(C(=O)c3ccccc3)c(N)s2)cc1 | 29 |
| Nc1sccc1C(=O)c1ccc(Cl)cc1 | 40 |
| Nc1sc(-c2ccc(C(=O)O)cc2)c2c1C(=O)c1ccccc1-2 | 7 |
| Nc1sc(-c2ccncc2)cc1C(=O)c1ccccc1 | 17 |
| Nc1sc2c(c1C(=O)c1ccccc1)-c1cc(C(F)(F)F)ccc1C2 | 38 |
| Nc1sc(-c2ccccc2)cc1C(=O)c1ccccc1 | 1 |
| Nc1sc(-c2cncnc2)cc1C(=O)c1ccccc1 | 2 |
| Nc1sc2c(c1C(=O)c1ccccc1)-c1cccc(C(F)(F)F)c1C2 | 49 |
| Nc1scc2c1C(=O)c1ccccc1-2 | 27 |
| Nc1sc(-c2ccncc2)cc1C(=O)c1ccc(Cl)cc1 | 17 |
| Nc1sc(-c2ccc(C(=O)O)cc2)cc1C(=O)c1ccc(Cl)cc1 | 29 |
| Nc1sc2c(c1C(=O)c1ccc(Cl)cc1)-c1cc(C(F)(F)F)ccc1C2 | 73 |
| CN(C)c1ccc(-c2sc(N)c3c2-c2ccccc2C3=O)cc1 | 32 |
| COc1ccc(-c2cc(C(=O)c3ccc(Cl)cc3)c(N)s2)cc1 | 29 |
| Nc1scc2c1C(=O)c1ccc(Cl)cc1-2 | 29 |
| Nc1sc2c(c1C(=O)c1ccc(Cl)cc1)-c1ccccc1C2 | 84 |
| Nc1sc(-c2cncnc2)cc1C(=O)c1ccc(Cl)cc1 | 4 |
| Nc1sccc1C(=O)c1ccccc1 | 30 |
| CN(C)c1ccc(-c2cc(C(=O)c3ccc(Cl)cc3)c(N)s2)cc1 | 41 |
| Nc1sc(-c2ccncc2)c2c1C(=O)c1ccccc1-2 | 17 |
| Nc1sc2c(c1C(=O)c1ccccc1)-c1ccccc1C2 | 9 |
| Nc1sc2c(c1C(=O)c1ccc(Cl)cc1)-c1cccc(C(F)(F)F)c1C2 | 73 |

What follows are compounds tested against T2, Adenosine receptor A1 (Homo sapiens, UniProt P30542) (assay: Antagonist activity at human adenosine A1 receptor expressed in CHO FlpIn cells assessed as inhibition of N(6)-(R-phenylisopropyl)adenosine-induced ERK1/2 phosphorylation). Details: read-out: pA2 (converted).
T2 sequence (P30542 whole entry): T1 sequence (whole entry)
Format: functional, cell-based
Procedure, shortened: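 Human A1AR FlpIn-CHO cells were pretreated with 1 U/mL adenosine deaminase for 30 min, then with test ligand over a concentration range for 30 min at 37 °C. R-PIA was then added for 5 min stimulation. Lysates were assayed for phospho-ERK1/2 by AlphaScreen SureFire. Response was expressed as percent of the 6 min 3% FBS response. Three experiments in triplicate, mean ± SEM. Curves were fitted globally to a competitive or allosteric model.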

| Compound | Kb [nM] |
| --- | --- |
| Nc1sc(-c2cncnc2)c2c1C(=O)c1ccccc1-2 | 646 |
| Nc1sc(-c2ccccc2)cc1C(=O)c1ccccc1 | 209 |
| Nc1sc(-c2cncnc2)cc1C(=O)c1ccc(Cl)cc1 | 145 |

What follows are compounds tested against T3, Adenosine receptor A1 (Rattus norvegicus) (UniProt P25099) (assay: Allosteric enhancement of human adenosine A1 receptor in rat brain membranes assessed as increase of [3H]N6-cyclohexyladenosine binding at 100 uM relative to control). Details: not given.
T3 sequence (whole entry): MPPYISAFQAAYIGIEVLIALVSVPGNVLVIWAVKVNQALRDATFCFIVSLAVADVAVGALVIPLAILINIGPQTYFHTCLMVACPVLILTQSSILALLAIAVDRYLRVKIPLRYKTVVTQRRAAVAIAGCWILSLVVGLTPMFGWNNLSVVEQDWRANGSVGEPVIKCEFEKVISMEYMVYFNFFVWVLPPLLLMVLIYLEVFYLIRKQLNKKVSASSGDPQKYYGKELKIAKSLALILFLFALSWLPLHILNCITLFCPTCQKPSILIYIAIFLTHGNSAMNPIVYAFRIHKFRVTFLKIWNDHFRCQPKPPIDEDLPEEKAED
Format: cell membranes

| Compound | Activity [%] |
| --- | --- |
| Nc1ccccc1C(=O)c1ccccc1 | 34 |
| Nc1cccc2c1C(=O)c1ccccc1-2 | 122 |
| Nc1sccc1C(=O)c1ccccc1 | 59 |
